Experimental data taken from ChEMBL document CHEMBL3352487, “Synthesis, antibacterial activity, and biological evaluation of formyl hydroxyamino derivatives as novel potent peptide deformylase inhibitors against drug-resistant bacteria” (Eur J Med Chem, 2014).
≈ marks a conversion by molar mass, not a printed value.

Columns and labels:
Escherichia coli [1] = assay: Antimicrobial activity against Escherichia coli isolate 3 after 24 hrs by broth microdilution method; format: functional; conditions: isolate 3, 24 h
Method in brief: (§1)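 Broth microdilution following NCCLS M7-A4; ATCC strains and clinical isolates from a provincial hospital.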

Staphylococcus aureus [2] = assay: Antimicrobial activity against Staphylococcus aureus ATCC 33591 in septicemia mouse model assessed as mortality of host at 10 mg/kg administered intragastrically measured after 14 days relative to control; format: functional; conditions: ATCC 33591, po, 336 h, route intragastric
Method in brief: (§2)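 Septicemia model: outbred mice inoculated i.p. with a 90–100% lethal dose (5 × 10^6 CFU/mL) in 0.5 mL brain heart infusion broth with 5% mucin. Drug in 20% DMSO given intragastrically after infection at 5, 10 or 20 mg/kg, 0.1 mL. Six mice per dose; cumulative mortality over 14 days; ED50 derived.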

[3] = Half life in Sprague-Dawley rat at 5 mg/kg, iv; format: ADME, organism-based; design: dose 5 mg/kg, route intravenous; conditions: in vivo
[4] = Mean residence time (0 to t) in Sprague-Dawley rat at 25 mg/kg, po; format: ADME, organism-based; design: dose 25 mg/kg, route oral; conditions: in vivo
Enterococcus faecalis = assay: Antimicrobial activity against Enterococcus faecalis Isolate 1 after 24 hrs by broth microdilution method; format: functional; conditions: Isolate 1, 24 h; method in brief: as §1
[5] = AUC (0 to infinity) in Sprague-Dawley rat at 25 mg/kg, po; format: ADME, organism-based; design: dose 25 mg/kg, route oral, time infinity; conditions: plasma
Haemophilus influenzae [6] = assay: Antimicrobial activity against AcrA-deficient Haemophilus influenzae H128 after 24 hrs by broth microdilution method; format: functional; conditions: H128, 24 h; method in brief: as §1
Staphylococcus aureus [7] = assay: Antimicrobial activity against Staphylococcus aureus WCUH29 after 24 hrs by broth microdilution method; format: functional; conditions: WCUH29, 24 h; method in brief: as §1
[8] = Half life in Sprague-Dawley rat at 25 mg/kg, po; format: ADME, organism-based; design: dose 25 mg/kg, route oral; conditions: in vivo
[9] = Mean residence time (0 to t) in Sprague-Dawley rat at 5 mg/kg, iv; format: ADME, organism-based; design: dose 5 mg/kg, route intravenous; conditions: in vivo
[10] = AUC (0 to t) in Sprague-Dawley rat at 25 mg/kg, po; format: ADME, organism-based; design: dose 25 mg/kg, route oral; conditions: plasma
[11] = Clearance in Sprague-Dawley rat at 5 mg/kg, iv; format: ADME, organism-based; design: dose 5 mg/kg, route intravenous; conditions: in vivo
[12] = Protein binding in CD1 mouse plasma at 2 uM by equilibrium dialysis; format: ADME, cell-free; conditions: read-out: PPB (converted)
Streptococcus pyogenes [13] = assay: Antimicrobial activity against Streptococcus pyogenes 1308007P after 24 hrs by broth microdilution method; format: functional; method in brief: as §1
[14] = Fraction unbound in CD1 mouse plasma at 2 uM by equilibrium dialysis; format: ADME, cell-free
Method in brief: (§3)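 Pooled CD-1 mouse plasma spiked to 2 µM final, equilibrium dialysis in triplicate against 100 mM PBS pH 7.4, 4 h at 37 °C with rotation; matrix-matched samples acetonitrile-precipitated, LC-MS/MS with internal standards. Unbound = free/total ×100; recovery = (free+total)/pre-dialysis ×100.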

Haemophilus influenzae [15] = assay: Antimicrobial activity against Haemophilus influenzae Q1 after 24 hrs by broth microdilution method; format: functional; conditions: Q1, 24 h; method in brief: as §1
Staphylococcus aureus [16] = assay: Antimicrobial activity against Staphylococcus aureus ATCC 33591 in septicemia mouse model assessed as mortality of host at 20 mg/kg administered intragastrically measured after 14 days relative to control; format: functional; conditions: ATCC 33591, po, 336 h, route intragastric; method in brief: as §2
Enterococcus faecium = assay: Antimicrobial activity against Enterococcus faecium X7501 after 24 hrs by broth microdilution method; format: functional; conditions: X7501, 24 h; method in brief: as §1
Staphylococcus aureus [17] = assay: Antimicrobial activity against methicillin-resistant Staphylococcus aureus after 24 hrs by broth microdilution method; format: functional
Method in brief: (§4)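 Broth microdilution following NCCLS M7-A4, using ATCC strains and clinical isolates from a provincial hospital.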

Escherichia coli [18] = assay: Antimicrobial activity against Escherichia coli isolate 1 after 24 hrs by broth microdilution method; format: functional; conditions: isolate 1, 24 h; method in brief: as §1
Streptococcus pneumoniae [19] = assay: Antimicrobial activity against Streptococcus pneumoniae N1387 after 24 hrs by broth microdilution method; format: functional; conditions: N1387, 24 h; method in brief: as §1
[20] = AUC (0 to infinity) in Sprague-Dawley rat at 5 mg/kg, iv; format: ADME, organism-based; design: time infinity, dose 5 mg/kg, route intravenous; conditions: plasma
Staphylococcus aureus [21] = assay: Antimicrobial activity against Staphylococcus aureus after 24 hrs by broth microdilution method; format: functional; method in brief: as §1
[22] = AUC (0 to t) in Sprague-Dawley rat at 5 mg/kg, iv; format: ADME, organism-based; design: dose 5 mg/kg, route intravenous; conditions: plasma
Escherichia coli [23] = assay: Antimicrobial activity against Escherichia coli isolate 2 after 24 hrs by broth microdilution method; format: functional; conditions: isolate 2, 24 h; method in brief: as §1
Streptococcus pneumoniae [24] = assay: Antimicrobial activity against Streptococcus pneumoniae 1629 after 24 hrs by broth microdilution method; format: functional; conditions: Streptococcus pneumoniae, 1629, 24 h; method in brief: as §1
[25] = Drug recovery in CD1 mouse plasma at 2 uM by equilibrium dialysis; format: ADME, cell-free; conditions: read-out: Drug recovery; method in brief: as §3
[26] = Oral bioavailability in Sprague-Dawley rat at 25 mg/kg; format: ADME, organism-based; conditions: in vivo
hERG (KCNH2) [27] = target: T1, hERG (KCNH2) (Homo sapiens, UniProt Q12809); assay: Inhibition of human ERG at 10 uM
T1 sequence (Q12809 whole entry): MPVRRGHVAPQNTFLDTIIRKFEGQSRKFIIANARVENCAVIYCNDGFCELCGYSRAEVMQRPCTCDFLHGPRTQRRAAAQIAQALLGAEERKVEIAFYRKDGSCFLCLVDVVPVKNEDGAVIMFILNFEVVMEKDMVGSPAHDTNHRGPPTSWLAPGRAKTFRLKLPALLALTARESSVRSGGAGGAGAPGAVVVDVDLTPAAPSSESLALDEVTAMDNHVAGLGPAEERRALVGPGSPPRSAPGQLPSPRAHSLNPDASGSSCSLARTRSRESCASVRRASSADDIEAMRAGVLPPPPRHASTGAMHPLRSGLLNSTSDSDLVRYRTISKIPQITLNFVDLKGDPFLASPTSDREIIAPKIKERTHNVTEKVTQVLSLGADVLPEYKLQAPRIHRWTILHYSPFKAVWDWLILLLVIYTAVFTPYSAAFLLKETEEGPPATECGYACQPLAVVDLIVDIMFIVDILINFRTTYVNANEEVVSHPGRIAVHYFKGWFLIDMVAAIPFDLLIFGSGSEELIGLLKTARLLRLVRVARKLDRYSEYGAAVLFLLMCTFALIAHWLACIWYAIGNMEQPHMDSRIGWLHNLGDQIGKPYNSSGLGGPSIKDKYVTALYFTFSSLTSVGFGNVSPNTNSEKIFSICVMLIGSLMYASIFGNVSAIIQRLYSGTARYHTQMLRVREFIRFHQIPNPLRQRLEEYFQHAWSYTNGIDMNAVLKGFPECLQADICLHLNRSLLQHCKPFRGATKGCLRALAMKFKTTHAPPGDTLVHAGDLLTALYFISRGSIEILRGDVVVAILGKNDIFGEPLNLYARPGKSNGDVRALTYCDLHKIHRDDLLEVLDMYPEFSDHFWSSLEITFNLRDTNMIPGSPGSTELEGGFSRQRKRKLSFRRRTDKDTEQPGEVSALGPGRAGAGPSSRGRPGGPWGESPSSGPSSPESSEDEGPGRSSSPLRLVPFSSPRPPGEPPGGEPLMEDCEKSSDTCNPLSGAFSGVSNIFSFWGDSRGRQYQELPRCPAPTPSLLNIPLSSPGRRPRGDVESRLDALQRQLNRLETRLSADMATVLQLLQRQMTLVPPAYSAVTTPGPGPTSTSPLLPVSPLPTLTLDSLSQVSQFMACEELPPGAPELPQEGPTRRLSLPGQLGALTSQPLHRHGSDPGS

Streptococcus pneumoniae [28] = assay: Antimicrobial activity against Streptococcus pneumoniae ERY2 after 24 hrs by broth microdilution method; format: functional; conditions: ERY2, 24 h; method in brief: as §1
Staphylococcus aureus [29] = assay: Antimicrobial activity against methicillin-susceptible Staphylococcus aureus after 24 hrs by broth microdilution method; format: functional; method in brief: as §1
[30] = Tmax in Sprague-Dawley rat at 25 mg/kg, po; format: ADME, organism-based; design: dose 25 mg/kg, route oral; conditions: in vivo
Staphylococcus aureus [31] = assay: Antimicrobial activity against Staphylococcus aureus OXFORD after 24 hrs by broth microdilution method; format: functional; method in brief: as §4
[32] = tested on: Staphylococcus epidermidis; assay: Antimicrobial activity against Staphylococcus epidermidis after 24 hrs by broth microdilution method; format: functional; method in brief: as §1
Haemophilus influenzae [33] = assay: Antimicrobial activity against Haemophilus influenzae H128 after 24 hrs by broth microdilution method; format: functional; conditions: H128, 24 h; method in brief: as §1
Staphylococcus aureus [34] = assay: Antimicrobial activity against Staphylococcus aureus ATCC 33591 in septicemia mouse model administered intragastrically measured after 14 days; format: functional; conditions: ATCC 33591, po, 336 h
Staphylococcus aureus [35] = assay: Antimicrobial activity against Staphylococcus aureus ATCC 33591 in septicemia mouse model assessed as mortality of host at 5 mg/kg administered intragastrically measured after 14 days relative to control; format: functional; conditions: ATCC 33591, po, 336 h, route intragastric; method in brief: as §2
hERG (KCNH2) [36] = target: T1, hERG (KCNH2); assay: Inhibition of human ERG at 1 uM
Streptococcus pyogenes [37] = assay: Antimicrobial activity against Streptococcus pyogenes 1307006P after 24 hrs by broth microdilution method; format: functional; method in brief: as §1
[38] = Volume of distribution at steady state in Sprague-Dawley rat at 5 mg/kg, iv; format: ADME, organism-based; design: dose 5 mg/kg, route intravenous; conditions: in vivo, read-out: Vdss
Moraxella catarrhalis = assay: Antimicrobial activity against Moraxella catarrhalis 1502 after 24 hrs by broth microdilution method; format: functional; conditions: Moraxella catarrhalis, 1502, 24 h; method in brief: as §1
[39] = Cmax in Sprague-Dawley rat at 25 mg/kg, po; format: ADME, organism-based; design: dose 25 mg/kg, route oral; conditions: in vivo

## C=C1C[C@@H](C(=O)Nc2ncc(C)s2)N(C(=O)[C@H](CCCC)CN(O)C=O)C1
Escherichia coli [1]
  MIC: 64 µg/mL (≈ 162 µM)
Staphylococcus aureus [2]
  mortality at 10 mg/kg: 66%
[3]
  half-life: 3.21 h
[4]
  MRT last: 3.41 h
Enterococcus faecalis
  MIC: 4 µg/mL (≈ 10.1 µM)
[5]
  AUC(0-inf): 58300 ng·h/mL
Haemophilus influenzae [6]
  MIC: ≤ 0.06 µg/mL
Staphylococcus aureus [7]
  MIC: 0.125 µg/mL (≈ 0.317 µM)
[8]
  half-life: 3.02 h
[9]
  MRT last: 2.03 h
[10]
  AUC(0-t): 58100 ng·h/mL
[11]
  clearance: 4.83 mL/min/kg
[12]
  fraction unbound at 2 µM: 0.01
Streptococcus pyogenes [13]
  MIC: 2 µg/mL (≈ 5.07 µM)
[14]
  fraction unbound at 2 µM: 0.01
Haemophilus influenzae [15]
  MIC: 4 µg/mL (≈ 10.1 µM)
Staphylococcus aureus [16]
  mortality at 20 mg/kg: 50%
Enterococcus faecium
  MIC: 2 µg/mL (≈ 5.07 µM)
Staphylococcus aureus [17]
  MIC: 0.0312 µg/mL (≈ 0.0791 µM)
Escherichia coli [18]
  MIC: 64 µg/mL (≈ 162 µM)
Streptococcus pneumoniae [19]
  MIC: 1 µg/mL (≈ 2.53 µM)
[20]
  AUC(0-inf): 19800 ng·h/mL
Staphylococcus aureus [21]
  MIC: 0.25 µg/mL (≈ 0.634 µM)
[22]
  AUC(0-t): 19800 ng·h/mL
Escherichia coli [23]
  MIC: 32 µg/mL (≈ 81.1 µM)
Streptococcus pneumoniae [24]
  MIC: 2 µg/mL (≈ 5.07 µM)
[25]
  recovery at 2 µM: 93.7%
[26]
  bioavailability: 58.9%
hERG (KCNH2) [27]
  inhibition at 10 µM: -2.98%
Streptococcus pneumoniae [28]
  MIC: 2 µg/mL (≈ 5.07 µM)
Staphylococcus aureus [29]
  MIC: 0.5 µg/mL (≈ 1.27 µM)
[30]
  Tmax: 0.688 h
Staphylococcus aureus [31]
  MIC: 0.5 µg/mL (≈ 1.27 µM)
[32]
  MIC: 0.0625 µg/mL (≈ 0.158 µM)
Haemophilus influenzae [33]
  MIC: 4 µg/mL (≈ 10.1 µM)
Staphylococcus aureus [34]
  ED50: 19.6 mg/kg
Staphylococcus aureus [35]
  mortality at 5 mg/kg: 83%
hERG (KCNH2) [36]
  inhibition at 1 µM: -0.35%
Streptococcus pyogenes [37]
  MIC: 2 µg/mL (≈ 5.07 µM)
[38]
  Vd: 0.571 L/kg
Moraxella catarrhalis
  MIC: ≤ 0.06 µg/mL
[39]
  Cmax: 15700 ng/mL
